# An excerpt weighted towards active compounds, which were near 4% of everything screened.
# XBP1 UPR activ – activators of adaptive XBP1 UPR arm, primary screen, cell-based, CHO-XBP1 luciferase reporter, luminescence, uHTS; 0.33% of 330,000 active; IRE1-XBP1 UPR activation; percent of tunicamycin response, DMSO as zero; activation, % at 20 µM; AID 463104, 2010;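 active = versus positive control, 20 µM dose yields 30% or more activation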;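 note: 100% = tunicamycin at 10 µg/mL and 0% = DMSO only wells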
#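 Material: IRE1-XBP1 luciferase reporter CHO line / Quantity: one thousand reporter cells per well / Buffer or medium: F12 with 10% serum / Compound: 20 µM single concentration, DMSO 1% / Times: 6 h treatment, 37 °C / Detection: Steady-Glo luciferase glow luminescence, 10 min after reagent addition / Benchmarks: tunicamycin high, DMSO low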
# Granule exo inh – LAMP-1 surface exposure blockers, TALL-104 cells – cell-based, flow cytometry, MLPCN library, primary screen. TALL-104 LAMP-1 surface exposure; cells stimulated with thapsigargin and PMA. inhibition, % at 10 µM. 0.66% of 360,000 active. AID 651702, 2012;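 active = inhibition above about 55%, limit read from the data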
# UPR CHOP act – activators of apoptotic CHOP UPR arm, primary screen, cell-based, CHO-CHOP luciferase reporter, luminescence, uHTS. activation, % at 10 µM. AID 449763, 2010. UPR activation; percent of tunicamycin response over DMSO baseline. 0.34% of 330,000 active;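 active = at 10 µM dose, activation of 40% or more, normalized to positive control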;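 note: 100% = tunicamycin at 10 µg/mL and 0% = DMSO alone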
#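 measured by = luciferase luminescence | assay system = CHO-CHOP cells, stable luciferase reporter of PERK-eIF2a-CHOP signalling | amount = 500 reporter cells seeded per well | timing = 6 h compound exposure at 37 °C after overnight seeding | controls = positive tunicamycin 10 µg/mL, negative DMSO alone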
# ABHD5-PLIN5 inh – ABHD5-PLIN5 interaction inhibitors, primary screen, cell lysate, split luciferase complementation, luminescence | Perilipin-5 (Homo sapiens) + 1-acylglycerol-3-phosphate O-acyltransferase ABHD5 (Homo … | Split G. princeps luciferase complementation, 4 h | inhibition, % at 4 µM | 0.78% of 360,000 active;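 active = inhibition above the mean inhibition across every tested compound plus 3 SD, cut at about 22% in these data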;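 note: 0% = DMSO only wells and the 100% control is not disclosed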
# Target sequence (Q00G26 whole entry, looked up): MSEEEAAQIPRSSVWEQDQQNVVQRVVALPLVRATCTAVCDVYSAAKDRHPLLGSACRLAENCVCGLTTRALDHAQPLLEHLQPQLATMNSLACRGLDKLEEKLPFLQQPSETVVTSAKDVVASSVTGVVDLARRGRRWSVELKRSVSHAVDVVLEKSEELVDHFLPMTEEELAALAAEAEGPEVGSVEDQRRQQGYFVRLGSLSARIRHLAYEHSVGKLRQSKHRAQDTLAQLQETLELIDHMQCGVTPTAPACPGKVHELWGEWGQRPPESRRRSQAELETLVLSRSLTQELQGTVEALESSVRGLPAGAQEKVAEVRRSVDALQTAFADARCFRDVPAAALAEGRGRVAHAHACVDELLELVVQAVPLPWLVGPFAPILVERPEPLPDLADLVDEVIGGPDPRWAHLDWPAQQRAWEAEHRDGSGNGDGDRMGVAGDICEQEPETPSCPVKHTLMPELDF
# Target sequence (Q8WTS1 whole entry, looked up): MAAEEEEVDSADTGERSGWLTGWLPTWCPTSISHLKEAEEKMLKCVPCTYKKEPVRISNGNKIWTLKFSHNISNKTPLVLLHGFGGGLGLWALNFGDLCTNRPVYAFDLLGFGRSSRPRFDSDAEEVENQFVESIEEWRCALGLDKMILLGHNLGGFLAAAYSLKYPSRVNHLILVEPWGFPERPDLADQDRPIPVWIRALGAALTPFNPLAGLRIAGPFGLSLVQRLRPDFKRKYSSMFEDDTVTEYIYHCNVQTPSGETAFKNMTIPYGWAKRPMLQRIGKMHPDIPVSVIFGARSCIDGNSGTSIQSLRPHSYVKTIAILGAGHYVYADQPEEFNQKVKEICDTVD
# Mdm2 MdmX PPI – inhibitors of human Mdm2-MdmX association, primary screen, cell-based, luminescence, split luciferase, SaOS-2, uHTS | inhibition, % at 8 µM | 3% of 330,000 active | SaOS-2 split-luciferase Mdm2/MdmX complementation | Protein Mdm4 (Homo sapiens) + E3 ubiquitin-protein ligase Mdm2 (Homo sapiens), …;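 active = inhibition of at least 50% at 8 µM in the primary screen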
# Mdm2-MdmX conf – Mdm2-MdmX complex disruptors, retested hits, confirmation, luminescence, single concentration | shares compounds with Mdm2 MdmX PPI | Mdm2-MdmX binding, luminescent assay | inhibition, % at 8 µM | 55% of 10,000 active | AID 489028, 2010; in the data active = inhibition above about 40%
# Full FLuc ctr – full-length luciferase signal inhibition, confirmation, counter-screen for Mdm2/MdmX interaction inhibitor project, cell-based, single concentration, SaOS-2. 77% of 6,200 active. inhibition, % at 8 µM. SaOS-2 full-length luciferase counterscreen, luminescence. shares compounds with Mdm2 MdmX PPI;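 active = mean inhibition at 8 µM reaching about 37%, which flags the compound as non-specific, limit read from the data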;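 note: p53-null SaOS-2 cells with luciferase driven by a doxycycline-inducible promoter; compound on cells about two nights before reading with doxycycline added after day one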
# * hit, by the source's call; . = no result shown.
SMILES,XBP1 UPR activ,Granule exo inh,UPR CHOP act,ABHD5-PLIN5 inh,Mdm2 MdmX PPI,Mdm2-MdmX conf,others
Nc1ncc(-c2ccc(-c3ccccc3)cc2F)cc1-c1ccccc1F,.,11.3,.,-9.0,.,.,
CC(=O)c1sc(NC(=O)c2cc(-c3ccccc3)nn2-c2ccccc2)nc1C,-3.7,-1.1,-0.6,-1.2,31.7,.,
Cc1ccccc1-c1nnn(Cc2ccc(-c3nn[nH]n3)cc2)n1,1.4,1.5,-0.2,0.8,7.8,.,
O=C(Nc1ccccc1[N+](=O)[O-])C1=C(O)CCn2c1nc1ccccc12,6.9,3.9,2.1,12.7,70.7*,18.1,
O=c1c(Cl)c(Cl)cnn1Cc1ccc(F)cc1,-1.0,-3.7,8.7,1.8,93.4*,34.6,
CCCCOc1ccc(C(CC(=O)NC)C(=O)O)cc1 (stereo not given),-1.0,0.4,-0.2,9.5,10.6,.,
CCN(CC)CCN(C(=O)c1cc2c(ccc3ccccc32)oc1=O)c1nc2cc3c(cc2s1)OCCO3,209.8*,15.5,18.8,5.8,100.3*,32.6,
O=C(O)c1ccccc1NSc1ccccc1[N+](=O)[O-],0.5,-3.5,-0.1,6.1,8.7,.,
COC(=O)c1ccc(N=c2sc(C(=O)OC)cc(=O)n2C)cc1,.,-5.8,.,-3.3,.,.,
CC(C)(C)c1csc(Sc2ccc([N+](=O)[O-])cn2)n1,2.1,6.3,3.3,4.3,30.0,.,
S=c1[nH]c2ccc3ccccc3c2[nH]1,3.7,-0.7,1.1,0.6,0.4,.,
CN(C)CCNc1nc2sc3c(c2c(=O)n1CCc1ccccc1)CCCCC3,7.8,42.5,4.5,0.7,76.4*,25.5,
Cc1ccc(Cl)cc1N1CCN(S(=O)(=O)c2c(C)[nH]c(C)c2C(=O)N2CCCC2)CC1,-4.0,4.8,-1.1,-2.1,-1.6,.,
COc1ccc(-c2nc(NC(=O)c3n[nH]c(=O)c4ccccc34)sc2C)cc1,-0.6,-5.8,3.1,-0.6,68.9*,35.6,
Cc1cc(NC(=O)CC2CCCC2)n(-c2nc3ccccc3[nH]2)n1,13.2,5.5,0.4,-6.6,56.6*,11.1,
CCc1nc(Nc2ccc(O)cc2)c2oc3ccccc3c2n1,13.4,-2.0,2.2,1.6,51.4*,2.0,
CCOC(=O)c1c(C)[nH]c(C(=O)OCC(=O)Nc2cc(C)ccc2OC)c1C,1.9,-1.1,0.0,4.7,98.7*,5.8,
COC(=O)c1c(NC(=O)c2ccc(OC(C)C)cc2)sc2c1CC(C)(C)NC2(C)C,24.8,3.3,7.2,4.5,93.7*,76.5*,Full FLuc ctr=23.6
Cc1c(Cl)cccc1NC(=O)CCC(=O)N/N=C/c1ccc[nH]1,-1.6,-0.2,0.1,-0.3,55.0*,41.3*,Full FLuc ctr=42.0*
Cc1ccc(N2C(=O)c3cccc4c(N5CCN(C)CC5)ccc(c34)C2=O)c2cccnc12,3.4,.,-0.1,.,66.0*,65.0*,Full FLuc ctr=56.5*
Cc1cc(C)cc(Oc2ccc(S(=O)(=O)N3CCN(C)CC3)cn2)c1,-0.7,-1.1,-1.4,7.2,11.4,.,
CC1(C)Cc2c(sc(NC(=O)c3ccc4ncsc4c3)c2C(N)=O)C(C)(C)N1,10.5,18.1,3.7,5.6,74.8*,27.0,
Cc1cc(NC(=O)CSc2c[nH]c3ccccc23)no1,-2.8,4.3,-1.1,-6.4,-8.5,.,
COC(=O)Cc1cc(=O)[nH]c(/N=C(\N)Nc2cccc(C)c2)n1,-0.5,-3.4,0.4,-1.2,4.5,.,
CC1CCC2C(=O)N(c3ccc(Cc4ccncc4)cc3)C(=O)C2C1 (stereo not given),-0.5,1.1,4.0,-0.8,-8.9,.,
SMILES,XBP1 UPR activ,Granule exo inh,UPR CHOP act,ABHD5-PLIN5 inh,Mdm2 MdmX PPI,Mdm2-MdmX conf,others
O=[N+]([O-])c1ccc(O)c(Nc2ncnc3ccccc23)c1,-0.4,-2.9,3.8,1.8,60.2*,17.3,
O=C(N/N=C/c1c(O)ccc2ccccc12)Nc1ccccc1,1.8,.,1.4,.,29.9,.,
COc1ccc(-c2sc3ccccc3c2-c2ccc(OCCN3CCCCC3)cc2)cc1,9.8,34.3,2.9,17.6,88.1*,20.4,
O=C(COc1ccccc1)NC1CCSc2ccccc21 (stereo not given),2.0,2.2,1.1,12.5,23.7,.,
COc1ccc(-c2cn[nH]c2-c2ccc(OCc3ccc([N+](=O)[O-])cc3)cc2O)cc1,-3.2,3.7,-1.6,-2.6,86.0*,77.2*,Full FLuc ctr=22.4
Cc1ccc(-n2nnnc2SCC(=O)Nc2ncc(Cc3ccccc3Cl)s2)cc1,-0.1,-0.4,0.0,-7.7,58.8*,-24.4,
COc1ccc(NC(=O)CSc2nc(C)c3c(c2C#N)CCCC3)cc1,-1.9,-0.9,-2.1,-5.5,8.4,.,
Cc1ccc(N(CC(=O)NCCc2ccc(F)cc2)S(=O)(=O)c2ccc(Cl)c([N+](=O)[O-])c2)c(C)c1,5.6,39.6,11.3,7.0,100.4*,7.3,
CN1C(=O)C(CC(=O)Nc2ccc(F)cc2)N(CCCc2ccccc2)C1=S (stereo not given),-4.8,7.7,3.8,-2.3,24.9,.,
CC1=CC(C)(C)N2C(=O)C3(C(C#N)=C(N)Oc4cc(O)ccc43)c3c(C)c(C)cc1c32 (stereo not given),3.9,21.0,1.3,-12.0,67.6*,61.2*,Full FLuc ctr=48.1*
CC(C)N(Cc1nc(-c2ccccc2)no1)C(=O)COc1ccccc1,3.5,5.7,-1.5,-7.1,-9.3,.,
Cn1nnnc1SCC(=O)N(C1CCCCC1)C1CCCCC1,-0.2,-3.2,-1.7,4.0,3.7,.,
CC(C)c1cccc(O)c(=O)c1,4.0,-1.6,0.2,10.3,86.4*,74.2*,Full FLuc ctr=27.6
Cc1cc2cc(CCNC(=O)C(C)C)c(=O)[nH]c2cc1C,-2.9,16.5,-0.9,-3.0,8.2,.,
